Laboratory results published in article PMC6028938 (Neurobiology of disease, 2018).

Experiments:
PKA CαM120A [1] = target: T1, PKA CαM120A (Mus musculus, UniProt P05132, M121A); format: biochemical
endogenous human ATXN1 = assay: SCA1 patient iPSC-derived neuronal cells, western blot of ATXN1; format: cell-based; conditions: 10 μM, two-day treatment
Method in brief: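 NPCs differentiated 7 days in DMEM/F12 with 100 ng/ml FGF8, 200 ng/mL SHH and 1:100 N2; β-III tubulin-stained. Treated 2 days with 10 μM test compound, lysed in Tris-Triton buffer. Western blot: MoAb-17 (1 ng/μl) for pS776, 11750 for total ATXN1, GAPDH-normalised.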

PKA = conditions: cited from earlier work
mice = conditions: mouse
Atxn1[66Q] and Atxn1[2Q] = assay: GSK690693 treatment in Atxn1 66Q/2Q cerebellar slice cultures; format: cell-based, mouse; conditions: 10 μM
PKA CαM120A [2] = target: T1, PKA CαM120A; assay: Atxn1 2Q/2Q; format: cell-based
MSK = conditions: read-out: IC50 as MSK inhibitor; cited from earlier work
PKA pathway = conditions: postnatal day 7 ATXN1[82Q] mouse cerebellar slices; cited from earlier work
[3] = test system: RFP-ATXN1[82Q] in DAOY cells; assay: Live cell imaging of DAOY cells stably expressing RFP-ATXN1[82Q]; format: cell-based, human
Method in brief: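 DAOY cells stably carrying RFP-ATXN1[82Q]-IRES-YFP, grown on 35 mm plates and moved to imaging chambers heated to 37 °C. At time zero, 10 nM test compound or DMSO vehicle was added. Brightfield and RFP images were taken every 2 minutes on an inverted fluorescence microscope.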

CαM120A = CαM120A (Mus musculus, UniProt P05132, M121A); assay: 1-NM-PP1 delivered in vivo; conditions: cage drinking water or intra-cerebro-ventricular injections, data not shown
[4] = mice, delivered in drinking water or by IP injection; cited from earlier work
[5] = one day of exposure, P10 slices
[6] = 20 μM 1-NM-PP1, three-day incubation, vs no treatment or DMSO

For `CCn1c(-c2nonc2N)nc2c(C#CC(C)(C)O)ncc(OC[C@H]3CCCNC3)c21` [GSK690693, 4-[2-(4-Amino-1,2,5-oxadiazol-3-yl)-1-ethyl-7-[(3S)-3-piperidinylmethoxy)-1H-imidazo[4,5-c]pyridin-4-yl]-2-methyl-3-butyn-2-ol], the “concentration that blocks ATXN1[30Q]-S776 phosphorylation” value (PKA CαM120A [1]; Cα M120A cerebellar extracts as kinase source) is given as ≤ 10 nM, the “reduction of endogenous ATXN1 levels” value (endogenous human ATXN1) is given as 44% and the “IC50s for AGC kinase family members including PKA (in words)” value (PKA) is given as “nanomolar”. The toxicity in vivo (mice) was “very toxic with treated mice having seizures”, the “S776 phosphorylation status (MoAB-17 blot)” value (Atxn1[66Q] and Atxn1[2Q]; by 5 days of treatment) was “decrease in pS776” and the “phosphorylation of other cerebellar proteins with PKA consensus site RRX(S/T) (pan-PKA substrates antibody)” value (Atxn1[66Q] and Atxn1[2Q]; by one day of treatment) was “Inhibition”. The “reduction of Atxn1[2Q] level” value (Atxn1[66Q] and Atxn1[2Q]; five days) was 68%, the “reduction of Atxn1[66Q] level” value (Atxn1[66Q] and Atxn1[2Q]; five days) was 70% and the “reduction of Atxn1[2Q] level” value (Atxn1[66Q] and Atxn1[2Q]; [5]) was 22%. The “reduction of Atxn1[66Q] level” value (Atxn1[66Q] and Atxn1[2Q]; [5]) was 29%, the “reduction of Atxn1[2Q] level” value (Atxn1[66Q] and Atxn1[2Q]; three days) was 54% and the “reduction of Atxn1[66Q] level” value (Atxn1[66Q] and Atxn1[2Q]; three days) was 56%. The “amount of Atxn1[2Q] protein” value (PKA CαM120A [2]; 10 μM GSK690693, two days) was “significantly decreased” and the pan-PKA substrate phosphorylation (PKA CαM120A [2]; 10 μM GSK690693, two days) was “dramatically decreased”.
In the case of `CCn1c(-c2nonc2N)nc2cncc(CNC3CCNCC3)c21` [SB-747651A], the IC50 (MSK) is given as 11 nM and the “inhibitory activity towards PKA relative to MSK (less)” value (PKA) is given as “approximately 10 fold”.
For `C=C[C@@]1(C)CC(=O)[C@]2(O)[C@@]3(C)[C@@H](O)CCC(C)(C)[C@@H]3[C@H](O)[C@H](OC(C)=O)[C@@]2(C)O1` [forskolin], the “dendritic morphology of cerebellar slices” value (PKA pathway) is given as “enhanced dendritic morphological abnormalities”.
With `CN[C@@H]1C[C@H]2O[C@@](C)([C@@H]1OC)n1c3ccccc3c3c4c(c5c6ccccc6n2c5c31)C(=O)NC4` [Staurosporine] the “RFP-ATXN1[82Q] signal” value ([3]; 10 nM staurosporine, as early as two minutes post-treatment, continued to decrease out to six minutes, 37 °C) was “substantially diminished” and the “fluorescently tagged ATXN1[82Q] detectability” value ([3]; after four minutes of exposure to staurosporine) was “no longer detectable”.
For `CC(C)(C)n1nc(Cc2cccc3ccccc23)c2c(N)ncnc21` [1-NM-PP1], the “inhibition of S776 phosphorylation” value (PKA CαM120A [1]; 10 μM 1-NM-PP1, the highest dose tested) is listed as “Subtle inhibition”, the “inhibition of CαM120A in vivo” value (CαM120A) is listed as “failed” and the “blood brain barrier crossing” value [4] is listed as “cross the blood brain barrier”. The “level of Atxn1[2Q] protein” value (PKA CαM120A [2]; [6]) was “failed to affect” and the “phosphorylation of pan-PKA substrates” value (PKA CαM120A [2]; [6]) was “failed to affect”.
